# According to ChEMBL document CHEMBL5303300, “EUbOPEN Chemogenomics Library - Multiplex” (2023):
# “And” between values parts separate entries of the source, which are not always exact repeats. Equal values may be shown once.
# System: U2OS
# Assay: Multiplex assay against U2OS
# Type: toxicity, cell-based
# Conditions: human, number of replicates 2
# Procedure, shortened: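 Compound was added to live cells that had been stained at seeding with Hoechst33342, BioTracker Green Microtubule Cytoskeleton Dye, MitoTracker Red and Annexin V Alexa Fluor 680, and imaging followed on a CQ1 microscope at 37°C and 5% CO2. CellPathfinder machine-learning gating divided cells into Hoechst high-intensity objects or normal cells, normal cells into healthy, pyknosed or fragmented nuclei, and pyknosed cells into mitotic or apoptotic. Tubulin, mitochondrial-mass and membrane-permeability phenotypes are per cents of healthy-nucleus cells.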
# [1] = 12 h, 10 µM, compound concentration 10 uM
# [2] = 24 h, 10 µM, compound concentration 10 uM
# [3] = 48 h, 10 µM, compound concentration 10 uM
# [4] = 12 h, 1 µM, compound concentration 1 uM
# [5] = 24 h, 1 µM, compound concentration 1 uM
# [6] = 48 h, 1 µM, compound concentration 1 uM
compound,measurement,setting,value
CCOC(=O)Nc1cc(-c2ccc(C)c(NS(C)(=O)=O)c2)nn2c(C)nnc12,Population Apoptotic (%),[1],54% and 50% and 20%
same,Population Healthy Nuclei (%),[1],66% and 75% and 76% and 53%
same,Population Hoechst High Intensity Objects (%),[1],0%
same,Population Membrane Permeable-Phenotype (%),[1],3% and 0% and 5%
same,Population Mitochondria Different-Phenotype (%),[1],3% [middle of 4 runs]
same,Population Mitotic Cells (%),[1],45% and 50% and 80%
same,Population Normal (%),[1],100%
same,Population Pyknosed Nuclei (%),[1],24% and 19% and 17% and 15%
same,Population Tubulin-Different-Phenotype (%),[1],59% [middle of 4 runs]
same,Population Apoptotic (%),[2],70% and 65% and 53% and 66%
same,Population Healthy Nuclei (%),[2],59% and 69% and 67% and 50%
same,Population Hoechst High Intensity Objects (%),[2],0%
same,Population Membrane Permeable-Phenotype (%),[2],6% [middle of 4 runs]
same,Population Mitotic Cells (%),[2],29% and 35% and 46% and 33%
same,Population Normal (%),[2],100% and 99%
same,Population Pyknosed Nuclei (%),[2],20% [middle of 4 runs]
same,Population Tubulin-Different-Phenotype (%),[2],71% [middle of 4 runs]
same,Population Apoptotic (%),[3],85% and 72% and 76%
same,Population Fragmented Nuclei (%),[3],30% and 20% and 18%
same,Population Healthy Nuclei (%),[3],30% and 33% and 51%
same,Population Hoechst High Intensity Objects (%),[3],0% and 3%
same,Population Mitochondria Different-Phenotype (%),[3],9% and 0% and 3%
same,Population Mitotic Cells (%),[3],14% and 27% and 23%
same,Population Normal (%),[3],100% and 96% and 99%
same,Population Pyknosed Nuclei (%),[3],38% and 45% and 27% and 29%
O=C1NC(=O)C(c2ccccc2[N+](=O)[O-])=C1Nc1ccc(O)c(Cl)c1,Population Apoptotic (%),[4],100% and 38%
same,Population Fragmented Nuclei (%),[4],12% and 5%
same,Population Healthy Nuclei (%),[4],80% and 83%
same,Population Hoechst High Intensity Objects (%),[4],0%
same,Population Membrane Permeable-Phenotype (%),[4],0% and 1%
same,Population Mitochondria Different-Phenotype (%),[4],0%
same,Population Normal (%),[4],100%
same,Population Pyknosed Nuclei (%),[4],8% and 10%
same,Population Tubulin-Different-Phenotype (%),[4],85% and 90%
same,Population Apoptotic (%),[1],80% and 37%
same,Population Fragmented Nuclei (%),[1],9% and 5%
same,Population Healthy Nuclei (%),[1],68% and 83%
same,Population Hoechst High Intensity Objects (%),[1],0% and 3%
same,Population Membrane Permeable-Phenotype (%),[1],6% and 3%
same,Population Mitochondria Different-Phenotype (%),[1],6% and 0%
same,Population Normal (%),[1],100% and 96%
same,Population Pyknosed Nuclei (%),[1],22% and 10%
same,Population Tubulin-Different-Phenotype (%),[1],73% and 92%
same,Total Cell Count,[1],22
same,Population Apoptotic (%),[5],40% and 37%
same,Population Healthy Nuclei (%),[5],67% and 86%
same,Population Hoechst High Intensity Objects (%),[5],0%
same,Population Membrane Permeable-Phenotype (%),[5],4% and 2%
same,Population Mitochondria Different-Phenotype (%),[5],0%
same,Population Mitotic Cells (%),[5],60% and 62%
same,Population Normal (%),[5],100%
same,Population Pyknosed Nuclei (%),[5],14% and 10%
same,Population Tubulin-Different-Phenotype (%),[5],73% and 92%
same,Population Apoptotic (%),[2],66% and 31%
same,Population Fragmented Nuclei (%),[2],8% and 5%
same,Population Healthy Nuclei (%),[2],73% and 84%
same,Population Hoechst High Intensity Objects (%),[2],0%
same,Population Membrane Permeable-Phenotype (%),[2],4% and 1%
same,Population Mitochondria Different-Phenotype (%),[2],4% and 0%
same,Population Mitotic Cells (%),[2],33% and 68%
same,Population Normal (%),[2],100% and 99%
same,Population Pyknosed Nuclei (%),[2],17% and 10%
same,Population Tubulin-Different-Phenotype (%),[2],84% and 95%
same,Population Apoptotic (%),[6],71% and 55%
same,Population Fragmented Nuclei (%),[6],9% and 3%
same,Population Healthy Nuclei (%),[6],80% and 90%
same,Population Hoechst High Intensity Objects (%),[6],0%
same,Population Membrane Permeable-Phenotype (%),[6],1%
same,Population Mitochondria Different-Phenotype (%),[6],0%
same,Population Mitotic Cells (%),[6],28% and 44%
same,Population Normal (%),[6],100%
same,Population Pyknosed Nuclei (%),[6],10% and 5%
same,Population Tubulin-Different-Phenotype (%),[6],86% and 93%
same,Population Apoptotic (%),[3],22% and 31%
same,Population Fragmented Nuclei (%),[3],5% and 7%
same,Population Healthy Nuclei (%),[3],77% and 85%
same,Population Hoechst High Intensity Objects (%),[3],0% and 2%
same,Population Membrane Permeable-Phenotype (%),[3],2% and 0%
same,Population Mitochondria Different-Phenotype (%),[3],2% and 0%
same,Population Mitotic Cells (%),[3],77% and 68%
same,Population Normal (%),[3],100% and 97%
same,Population Pyknosed Nuclei (%),[3],16% and 7%
same,Population Tubulin-Different-Phenotype (%),[3],92% and 98%
